Assay results of several laboratories.
Each line is one published result; the experiments were not run side by side.
Target: Protein kinase C iota type (PRKCI, Homo sapiens, UniProt P41743)
One construct used (P41743 1-596): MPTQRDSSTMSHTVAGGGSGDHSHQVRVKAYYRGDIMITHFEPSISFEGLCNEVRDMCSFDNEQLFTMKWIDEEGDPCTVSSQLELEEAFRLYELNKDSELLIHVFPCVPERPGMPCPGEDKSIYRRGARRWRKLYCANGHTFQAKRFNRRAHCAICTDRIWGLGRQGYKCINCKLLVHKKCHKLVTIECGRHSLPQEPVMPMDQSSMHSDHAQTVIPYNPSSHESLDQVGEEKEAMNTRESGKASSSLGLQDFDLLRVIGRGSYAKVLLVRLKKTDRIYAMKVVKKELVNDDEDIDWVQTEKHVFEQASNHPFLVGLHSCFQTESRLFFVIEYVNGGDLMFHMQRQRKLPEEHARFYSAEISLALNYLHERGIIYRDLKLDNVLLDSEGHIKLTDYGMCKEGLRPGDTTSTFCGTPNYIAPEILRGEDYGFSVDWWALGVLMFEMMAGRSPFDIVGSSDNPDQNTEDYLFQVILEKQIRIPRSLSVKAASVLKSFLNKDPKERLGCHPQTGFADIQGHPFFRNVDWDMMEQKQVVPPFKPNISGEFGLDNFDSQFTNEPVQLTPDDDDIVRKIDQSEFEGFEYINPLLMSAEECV

CO[C@@H]1[C@H](N(C)C(=O)c2ccccc2)C[C@H]2O[C@]1(C)n1c3ccccc3c3c4c(c5c6ccccc6n2c5c31)C(=O)NC4 — inhibition (enzyme activity; inhibitor; 1 µM): 43%
CC(C)S(=O)(=O)c1ccc2nccc(Nc3ccc4sc(C5CCCC5)nc4c3)c2c1 — activity vs control (enzyme activity; inhibitor; 1 µM): 107%
CN1CCN(C(=O)c2ccc(NC(=O)Nc3ccc(N(C)c4ccnc(Nc5ccc(CS(C)(=O)=O)cc5)n4)cc3)cc2)CC1 — remaining binding (binding; 1 µM): 74%
CCCCC(=O)Nc1ccc(-c2ccc3ncn(CCC)c(=O)c3c2)cn1 — remaining binding (binding; competition with immobilised ligand; 0.5 µM): 91%
Cc1cc(O)c(-c2ccc([C@@H](C)CN(C)C)cc2)c2c1[nH]c(=O)c1sccc12 — inhibition (cell-free assay; inhibitor; 0.1 µM; lysate): 7.26%
COc1ccc2[nH]c3c4[nH]c5ccc(OC)cc5c4c4c(c3c2c1)C(=O)NC4=O — remaining binding (binding; 1 µM): 63%
C1=C/COCc2cc(ccc2OCCN2CCCC2)Nc2nccc(n2)-c2cccc(c2)COC/1 — remaining binding (binding; 0.1 µM): 95%
CC#CC(=O)N1CCC[C@H]1c1nc(-c2ccc(C(=O)Nc3ccccn3)cc2)c2c(N)nccn12 — inhibition (enzyme activity; inhibitor; 1 µM): 0%
